From ChEMBL document CHEMBL1130029 (J Med Chem, 1997) come the findings set out here.

One data set deals with Monkey. Nature of the data set: In vitro hepatic microsomal metabolism in monkey. It counts as functional. The conditions noted are these: Cercopithecidae, Liver. In a few lines: (§1)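 Microsomes from F344 rat, beagle dog, cynomolgus monkey or pooled human were incubated at 37 °C in a shaking bath. The oxidative arm used pH 7.4 Tris with NADPH and was run 3 h. The glucuronidation arm used pH 7.4 Tris-Brij with MgCl2 and UDPGA and was run 1 h. Compound was added from an acetone stock. Reactions were stopped with chilled acetonitrile, and unincubated controls were compared. Remaining parent was measured by HPLC.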

Data set [1] relates to Rhesus monkey. Nature of the data set: In vivo plasma levels in Rhesus monkey was determined at a dose of 8 mg/kg administered orally. Type of data set: functional, organism-based. More on the design: dose 8 mg/kg. The conditions noted are these: Cercopithecidae.
The species entered for data set [2] is Mus musculus. Nature of the data set: In vitro Hepatic microsomal metabolism in mouse. Type of data set: functional. To be noted: Liver.
The species named for another data set is Canis familiaris. Nature of the data set: In vitro hepatic microsomal metabolism in dog. Type of data set: functional. The conditions noted are these: Canis lupus familiaris, Liver. In a few lines: as §1
For another data set, the species on record is Homo sapiens. Nature of the data set: In vitro hepatic microsomal metabolism in human. It counts as functional. To be noted: Liver. In outline: as §1
Data set [3] is filed under the species Rattus norvegicus. Nature of the data set: In vitro hepatic microsomal metabolism in rat. It counts as functional. To be noted: Liver. In a few lines: as §1
A short description of data set [4]: Oral bioavailability in Rhesus monkey (dose 16 mg/kg). The conditions noted are these: in vivo. It counts as ADME, organism-based, Macaca mulatta. In a few lines: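 Two female and two male rhesus monkeys were dosed orally (16 mg/kg) and then iv (1 mg/kg) after a 2-week washout. Plasma was sampled from 1 min to 8 h, extracted liquid-liquid into benzene or cyclohexane, and quantified by reverse-phase HPLC (detection limit 10 ng/mL). AUC was calculated by the trapezoidal rule, and bioavailability = (AUCpo/dose)/(AUCiv/dose) × 100.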

The species entered for data set [5] is Rattus norvegicus. Nature of the data set: In vitro hepatic microsomal metabolism in rat. The conditions noted are these: Liver. It counts as functional. In outline: as §1
The species entered for data set [6] is Mus musculus. Nature of the data set: In vitro hepatic microsomal metabolism in mouse. Type of data set: functional. To be noted: Liver.
Data set [7] deals with Human rhinovirus sp. Nature of the data set: Compound was tested for resistance (survivors(%)) by extended cycle replication assay conducted in 1 ug/mL Enviroxime.(3A amino acid substitution Met 54 to Ile). It counts as functional. In a few lines: (§2)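 Values are expressed relative to a no-drug control. Mutants of rhinovirus 14 were isolated, sequenced and assayed for resistance by earlier-reported procedures.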

Data set [8] relates to Human rhinovirus sp. Nature of the data set: Compound was tested for resistance (survivors(%)) by extended cycle replication assay conducted in 1 ug/mL Enviroxime.(3A amino acid substitution Asp 28 to Tyr). Type of data set: functional. In outline:
as §2

Data set [9] has as its system Human rhinovirus sp. Nature of the data set: Compound was tested for resistance (survivors(%)) by extended cycle replication assay conducted in 1 ug/mL Enviroxime.(3A amino acid substitution Glu 51 to Val). It counts as functional. In outline:
as §2

Data set [10] concerns Human rhinovirus sp. Nature of the data set: Compound was tested for resistance (survivors(%)) by extended cycle replication assay conducted in 1 ug/mL Enviroxime.(3A amino acid substitution Gly 72 to Ser). Type of data set: functional. In a few lines:
as §2

For data set [11], the system named is Human rhinovirus sp. Nature of the data set: Compound was tested for resistance (survivors(%)) by extended cycle replication assay conducted in 1 ug/mL Enviroxime.(3A amino acid substitution Ile 32 to Val). Type of data set: functional. In outline:
as §2

Data set [12] deals with Human rhinovirus sp. Nature of the data set: Compound was tested for resistance (survivors(%)) by extended cycle replication assay conducted in 1 ug/mL Enviroxime.(3A amino acid substitution Ile 42 to Val). Type of data set: functional. In a few lines: as §2
The subject of data set [13] is Human rhinovirus sp. Nature of the data set: Compound was tested for resistance (survivors(%)) by extended cycle replication assay conducted in 1 ug/mL Enviroxime.(3A amino acid substitution Glu 34 to Val). It counts as functional. In a few lines:
as §2

Data set [14] deals with Human rhinovirus sp. Nature of the data set: Compound was tested for resistance (survivors(%)) by extended cycle replication assay conducted in 1 ug/mL Enviroxime.(3A amino acid substitution Ile 77 to Val). It counts as functional. In a few lines: as §2
The subject of data set [15] is Human rhinovirus sp. Nature of the data set: Compound was tested for resistance (survivors(%)) by extended cycle replication assay conducted in 1 ug/mL Enviroxime. wild type. It counts as functional. In outline: as §2
The test system of data set [16] is rhinovirus B14. Nature of the data set: % survivors was determined against mutants of human rhinovirus 14 by extended cycle replication assay in 1 ug/mL enviroxime. It counts as functional. In a few lines: as §2
Data set [17] has as its system rhinovirus B14. Nature of the data set: % survivors was determined against mutants of human rhinovirus 14 by extended cycle replication assay in 1 ug/mL enviroxime by different amino acid substitution by different amino acid substitution. Type of data set: functional. In a few lines:
as §2

The subject of data set [18] is Human rhinovirus sp. Nature of the data set: (§3) % survivors was determined against mutants of human rhinovirus 14 by extended cycle replication assay in 1 ug/mL enviroxime by different amino acid substitution. Type of data set: functional. In a few lines: as §2
Data set [19] concerns rhinovirus B14. The data set is described as §3. Type of data set: functional. In a few lines: as §2
For data set [20], the system named is Rhesus monkey. Nature of the data set: In vivo plasma levels in Rhesus monkey was determined at a dose of 8 mg/kg administered orally; none detected. It counts as functional, organism-based. On the set-up: dose 8 mg/kg. To be noted: Cercopithecidae.

As usually defined, the bioavailability is dose-corrected exposure relative to a reference, in per cent.

Structures are written as SMILES. Where “and” joins values, the source holds several entries; their conditions need not be identical. Identical values can stand only once.

`C/C=C(\c1ccccc1)c1ccc2nc(N)n(S(=O)(=O)C(C)C)c2c1` [ENVIRADENE]: the Metabolism is 88% in the data set with Monkey; 36% in the data set filed under Mus musculus [2]; 40% in the data set filed under Canis familiaris; 73% in the data set listed under Homo sapiens; 27% in the data set filed under Rattus norvegicus [3]. Moreover, the Plasma concentration with Rhesus monkey [1] was determined as 14 ng/mL; in the data set on Rhesus monkey [1] (tested as the 2H-labelled form), 10 ng/mL.

For the compound `C#C/C=C(\c1ccccc1)c1ccc2nc(N)n(S(=O)(=O)C(C)C)c2c1`, the Plasma concentration in the data set on Rhesus monkey [1] amounted to 70 ng/mL. This compound had a bioavailability in data set [4] of 9%.

Turning to `C#C/C=C(\c1ccc([S+](C)[O-])cc1)c1ccc2nc(N)n(S(=O)(=O)C(C)C)c2c1` (configuration not stated), the bioavailability in data set [4] was 3%.

For `C#C/C=C(\c1ccc(F)cc1)c1ccc2nc(N)n(S(=O)(=O)C(C)C)c2c1`, the Metabolism was 37% in the data set on Monkey; 31% in the data set filed under Canis familiaris; 12% in the data set filed under Homo sapiens; 29% in the data set listed under Rattus norvegicus [5]; 13% in the data set filed under Mus musculus [6]. For the same compound, the bioavailability in [4] was found to be 23%.

`C#C/C=C(\c1ccc(SC)cc1)c1ccc2nc(N)n(S(=O)(=O)C(C)C)c2c1` had a bioavailability in data set [4] of 5%.

For `C#C/C=C(\c1ccc(OC)cc1)c1ccc2nc(N)n(S(=O)(=O)C(C)C)c2c1`, the Survivors with Human rhinovirus sp. [7] is listed as 3.5%; in the data set on Human rhinovirus sp. [8] it was 4.7%; in the data set with Human rhinovirus sp. [9] it was 3.8%; with Human rhinovirus sp. [10], 6.8%; in the data set on Human rhinovirus sp. [11], 2.3%; in the data set with Human rhinovirus sp. [12], 5.6%. The values for the Survivors with Human rhinovirus sp. [13], in the data set with Human rhinovirus sp. [14] and in the data set on Human rhinovirus sp. [15] were 5%, 2.2% and 0.05%, respectively. In [4], this compound had a bioavailability of 5%.

Turning to `CC(C)S(=O)(=O)n1c(N)nc2ccc(/C(=N/O)c3ccccc3)cc21` [ENVIROXIME], the Metabolism with Monkey turned out to be 80%; in the data set listed under Canis familiaris, 37%; in the data set filed under Homo sapiens, 98%; in the data set listed under Rattus norvegicus [5], 39%; in the data set listed under Mus musculus [6] it was 24%. In addition, the Survivors was 1.9% with Human rhinovirus sp. [7]; 2% with Human rhinovirus sp. [8]; 1.3% in the data set on Human rhinovirus sp. [9]; 4.9% in the data set on Human rhinovirus sp. [10]; 0.6% and 2.1% with rhinovirus B14 [16]; 0.7% in the data set with Human rhinovirus sp. [11]. The Survivors in the data set on Human rhinovirus sp. [12] is 1.7%; with rhinovirus B14 [17], 1.5%; in the data set on Human rhinovirus sp. [13], 1.5%; in the data set on Human rhinovirus sp. [18] it was 1.1% and 0.03%; with rhinovirus B14 [19] it was 5.5%; in the data set with Human rhinovirus sp. [14] it was 0.7%. For the same compound, the Survivors with Human rhinovirus sp. [15] is recorded as 0.07%.

Consider `C=C/C=C(\c1ccccc1)c1ccc2nc(N)n(S(=O)(=O)C(C)C)c2c1`, for which the Plasma concentration entry in the data set on Rhesus monkey [20] is “none detected”.

Consider `C#C/C=C(\c1ccc(OCC)cc1)c1ccc2nc(N)n(S(=O)(=O)C(C)C)c2c1`, for which the bioavailability in [4] was determined as 4%.
